This data set concerns MS2 coat protein. The data set is described as follows: apparent Kd, MS2 coat protein; higher = weaker binding; RNA-MaP array; FMN 200 µM where present. In outline:
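The apparent Kd is the median of filtered binding-curve fits, one per cluster, to green signal normalised to red-channel RNA signal and control-cluster median Fmax. The clusters were on Illumina sequencing chips, and stalled E. coli RNA polymerase had transcribed the designs on them. Titration used SNAP-549-labelled MS2 coat protein from 0.7 or 1.5 nM, doubling to 3 µM, without and then with constant ligand, in 100 mM Tris-HCl pH 7.5, 80 mM KCl, 4 mM MgCl2, BSA, DTT, yeast tRNA and Tween-20.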

Setting [1] is: designed as: OFF switch for flavin mononucleotide, no ligand.
Where [2] appears, read: ligand present: flavin mononucleotide, designed as: OFF switch for flavin mononucleotide.
The mark [3] stands for this setting: designed as: ON switch for flavin mononucleotide, no ligand.
Where [4] appears, read: ligand present: flavin mononucleotide, designed as: ON switch for flavin mononucleotide.

For orientation: apparent Kd means the concentration giving half-maximal binding under the conditions of the assay. For the sequence “AAAUAACCUAGCAAAAUUUCCUCACAUGAGGAUCACCCAUGUAGAAGGCUGUCCUAAAAUAGGACAGAGGAUAUACGUGCUAGG”, the “apparent Kd” value reads like this: under setting [1], 6.82 nM; under setting [2], 107 nM. As for “CAUUUGUGAGGAUAUCAGGUGUGCUAGCGUACUGGUACAUCUGAGAAGGCACAUGAGGAUCACCCAUGUUCCUC”, the “apparent Kd” value under setting [1] was found to be 50 nM and the “apparent Kd” value under setting [2] was found to be 312 nM. The matching figures for “AUAGGGACCUCGCAAUGUUUACAUGAGGAUCACCCAUGUAAGAGAAGGGUCCAGUCAUCUCCUGGAUAGGAUAUCUUACCGUUA”: 5.21 nM and 6.44 nM. Regarding “GAGUACUGAGGAUAUACAUGAGGAUCACCCAUGUGUUCCAGCUAGGAAACUAGCAAAAGUAGAAGGCAGUACUG”, the “apparent Kd” value stood at 19.5 nM under setting [1] and 156 nM under setting [2]. Take “AAAAAACAUGAGGAUCACCCAUGUCGAAAGACAUGAGGAUAUGUACAGACUUCGGUCUGUACAGAAGGCAUGUCUU”: the “apparent Kd” value came to 37.3 nM under setting [3] and 15.2 nM under setting [4]. As for “CGCAGGAUACAGAAGGAGUUAUUGAGAGGUUUACUAGGAUAUGUUCACAUGAGGAUCACCCAUGUCAUAUGGUUUUUUAUUGCG”, the “apparent Kd” value under setting [1] amounted to 12.5 nM and the “apparent Kd” value under setting [2] came to 11.7 nM. Consider “GUCGAAACCAUACUAGUCGACGGUCAGGAUAUACAUGAGGAUCACCCAUGUGCUAUUGAUACUAUGUAGAAGGGACCCACCGCA”, for which the “apparent Kd” value reads like this: under setting [1], 15 nM; under setting [2], 24.6 nM. Regarding “GCGUUUACGGUUGACACUUAGCGAGAGGAUAUGGAAAACAAGACAUGAGGAUCACCCAUGUACUAUCAGAAGGCUCGAGUACGC”, the “apparent Kd” value reads like this: under setting [3], 8.65 nM; under setting [4], 5.29 nM. On to “AGUAACAGAGGAUAUACUAUUUUAUGUGUUUGUUAUUUUGAACAUGAGGAUCACCCAUGUAGAAGGCUGAAUAA”, for which the “apparent Kd” value is, setting by setting: under setting [1], 25 nM; under setting [2], 26 nM. With “CUUCGUAUAGAGGAUAUAGGUUACCUCGGUAUCCUAGAAGGCUGUACAUGAGGAUCACCCAUGUACUUCAGAUC”, the “apparent Kd” value stood at 12.4 nM under setting [1] and 14.5 nM under setting [2].

For the sequence “ACCGCUCGAGGAUAUACAUGAGGAUCACCCAUGUAACCCAGAAGCAAGGCCUCAGGAUGUAGAAGGCGACGCAA”, the “apparent Kd” value under setting [1] came out at 14 nM and the “apparent Kd” value under setting [2] turned out to be 14.2 nM.

With “GGGUACAUCGGAGGAUAUCAUGUAAAUACAUGAGGAUCACCCAUGUCGAUGGAGACAUCGGAGAUUGAGAAGGCCAAUGUACCG”, the “apparent Kd” value under setting [3] stood at 180 nM and the “apparent Kd” value under setting [4] worked out at 8.76 nM. “GUGCACAUUCGAGGAUAUCGGAGAGAGAUCCUUCGAGAAGGCGAUUCAUGAUGUAUUAUCCUGGACAUGAGGAUCACCCAUGUG”: the “apparent Kd” value by setting is: under setting [3], 579 nM; under setting [4], 288 nM. Turning to “AAGGUACGAGGAUAUGCAUAGAUACAGACACAUGUUCAAGUACAUGAGGAUCACCCAUGUAGAAGGCGUAUAUA”, the “apparent Kd” value under setting [1] is 43.5 nM and the “apparent Kd” value under setting [2] is 61.8 nM. For “UAAACAUGAGGAUCACCCAUGUAAAGAUCGGUAGUAGAGAGUGAGGAUAUACUAAAAUUUAUAGAGUAGAAGGCACUGGGUUCU”, the “apparent Kd” value reads like this: under setting [3], 38.4 nM; under setting [4], 28.6 nM. As for “AGCUAGUACCGAGGAUAUACAUACAUGAGGAUCACCCAUGUAUACAUGAAUUUAUGAGACUACAUGUAGAAGGCGGUACUAGCA”, the “apparent Kd” value is, setting by setting: under setting [3], 58.9 nM; under setting [4], 15.9 nM. The matching figures for “AUAUCUCCCGAGAAGGACGUACCACAUGUUGAUCACCGAUAUAAGGAACGUAGGAUAUUGGACAUGAGGAUCACCCAUGUGGAU”: 391 nM and 23.6 nM. With “GAGCUAUGAGGAUAUGCAUAGAUACGGAUUCGUGUAGUACUACAUGAGGAUCACCCAUGUAGAAGGCGUGGCUG”, the “apparent Kd” value came to 18.5 nM under setting [1] and 20.5 nM under setting [2]. For “AGUGUCAUCGAGAAGGCCUCAACAUGAGGAUCACCCAUGUUGCAAAAUGGGAGGAUAUCGCGCGUUCAAAAACGUUUCGUAGCA”, the “apparent Kd” value under setting [3] was 42.3 nM and the “apparent Kd” value under setting [4] is 17.6 nM. “ACAUGAGGAUCACCCAUGUACAUGGGUAUUAUUGUUUGUUACUAGGAUAUGUAUUUGAAUUUACAACAGAAGGAGUAUUAAUGU”: the “apparent Kd” value by setting is: under setting [1], 1160 nM; under setting [2], 632 nM. As to “AAACAUGUCCGAGGAUAUCUGGAAACAUUUUCAAGAGAAGGCGGACAUGAGGAUCACCCAUGUCUCUCCUCAUCAAAUCCAAGU”, the “apparent Kd” value under setting [1] is 21.4 nM and the “apparent Kd” value under setting [2] is 148 nM. On to “GUGGAGUACGUAGGAUAUGUAGGAUAUUCCUACAUGAGGAUCACCCAUGUAAGCAUGGAAGAAGGACAGAAGGACGUGCUCCAG”, for which the “apparent Kd” value is, setting by setting: under setting [3], 231 nM; under setting [4], 12.1 nM. Consider “UGUGUUAUUGGAGGAUAUCGAUAUCAAACAUGAGGAUCACCCAUGUUGAGGAUCACACAUGUAAAUGAGAAGGCCGACGUAGUG”, for which the “apparent Kd” value by setting is: under setting [3], 12.5 nM; under setting [4], 16.2 nM. Regarding “GUCAGCUCGUGAGGAUAUACAACACUGCUUCGGCAGUGUAUUAAGAUCACAUGAGGAUCACCCAUGUAGAAGGAACGAGCUGAU”, the “apparent Kd” value is 7.52 nM under setting [1] and 24.2 nM under setting [2]. In the case of “GGCCUGUUAGGAUAUUAGUAGUAGUCAGAAUAGACUAUUACUGAGAAGGGACAUGAGGAUCACCCAUGUUGGCC”, the “apparent Kd” value runs as follows: under setting [1], 17.5 nM; under setting [2], 19.9 nM.

Regarding “GGAUGACAAAGUCAUCCAAUUCGAACAUGAGGAUCACCCAUGUAGGAUAUGCUACUCAAAGAGUAGCAGAAGGACAUGUGCUUU”, the “apparent Kd” value reads like this: under setting [1], 37.7 nM; under setting [2], 167 nM.

For “GUGUAGAUAUCAGGAUAUCCAUUUCCUACAUGAGGAUCACCCAUGUAGAUGAUCACCCAUGUAAAGGAGAAGGGAUAUCUAUAC”, the “apparent Kd” value reads like this: under setting [3], 206 nM; under setting [4], 173 nM.

In the case of “AAAACCUCAUGAGGAUAUCCAACAUGAGGAUCACCCAUGUUAGUCUCAGUACUAGGUACUUGAGAGGAGAAGGCAUGCCAGGGC”, the “apparent Kd” value is, setting by setting: under setting [3], 123 nM; under setting [4], 36.2 nM.

Turning to “GUAGCUAUCGCAGGAUAUCCUCAGGCGAAAGCCACAUGAGGAUCACCCAUGUAAAUUAAGAAUUUGGAGAAGGGCGAUAGCUAC”, the “apparent Kd” value amounted to 479 nM under setting [3] and 27.3 nM under setting [4]. With “CGAUAGGACAGAGGAUAUACGUGCUAGAGAUACUAGCAAAAUUACAACACAUGAGGAUCACCCAUGUAGAAGGCUGUCCUAUCG”, the “apparent Kd” value under setting [1] amounted to 5.04 nM and the “apparent Kd” value under setting [2] worked out at 6.21 nM. With “AAAAUAUAAAGAGAGGAUAUCCAAAGAACCACAUGAGGAUCACCCAUGUAAAGAAAGAAUAAGUGGGAGAAGGCUCAAAUAAUAA”, the “apparent Kd” value amounted to 187 nM under setting [3] and 29.2 nM under setting [4]. For the sequence “CUAUAGAUAUCAGGAUAUCUAUUUCCAACAUGAGGAUCACCCAUGUUGAGGAUCACCCAUGUAAAGGAGAAGGGAUAUCUAUAG”, the “apparent Kd” value runs as follows: under setting [3], 69.1 nM; under setting [4], 16.4 nM.

Consider “AGCUCGGGUGCAGGAUAUCCGCCGGAUCGCAGUGGAGAAGGGCGCCAAGCGAACAUGAGGAUCACCCAUGUAUCGGAGCCGGAC”, for which the “apparent Kd” value is, setting by setting: under setting [3], 55.6 nM; under setting [4], 11.1 nM. Turning to “CGGCGCUGUUGAGAGGAUAUGCGGUGAUGGACAUGAGGAUCACCCAUGUUAGCGAUAGCAUUACGGUAGAAGGCUCUACAGCUGC”, the “apparent Kd” value by setting is: under setting [3], 17.9 nM; under setting [4], 14.1 nM.

Regarding “ACGGCUUAGUCAGGAUAUACAAGAUUGUGAGACUACAUGAGGAUCACCCAUGUAGAAGGGACUAAUCGUCUGAACAUUGCUUUC”, the “apparent Kd” value under setting [1] stood at 7.58 nM and the “apparent Kd” value under setting [2] was found to be 22.1 nM.

On to “UUACCUCAUGAGAAGGCGAUCAUGAAACAUGAUCGAGGAUAUCAUGUAAACAUGAGGAUCACCCAUGUAUGGGUAUUAUGGUAA”, for which the “apparent Kd” value amounted to 166 nM under setting [3] and 44.1 nM under setting [4]. With “ACAGCGUGAGGAUAUACAUGAGGAUCACCCAUGUAUGGCAGGUUAUCCUGUCGUAAGUGUAGAAGGCACGCUGU”, the “apparent Kd” value is 20.4 nM under setting [1] and 58.5 nM under setting [2].

For “GAUAGGAAGUAAGGAUAUAGACAUGAGGAUCACCCAUGUCUGUGCCGCGUGGAUGAAGGGAGUGUCUAGAAGGUACUGCUCUGU”, the “apparent Kd” value worked out at 15.5 nM under setting [1] and 7.5 nM under setting [2].

As for “UUAUUUUGUCAAGGAUAUGUAGUAUUGAUUUGAAAACAUGAGGAUCACCCAUGUAUAUGGUGGGAACAGAAGGUGAAUGUUGAA”, the “apparent Kd” value is, setting by setting: under setting [1], 311 nM; under setting [2], 290 nM. Take “UUGCGCUGUCGAGAGGAUAUGCGGUGUUGGACAUGAGGAUCACCCAUGUUAGCGAUUGCUUUACGGUAGAAGGCUCUUCAGCUGC”: the “apparent Kd” value stood at 78.8 nM under setting [3] and 52.9 nM under setting [4]. Regarding “AAGAGAAGAACUGAGGAUAUCAGGGAUGGUACAUGAGGAUCACCCAUGUUGGCAAGCGAAGAAACUGAGAAGGCAGAGAAGAAGAA”, the “apparent Kd” value amounted to 80.3 nM under setting [3] and 48.1 nM under setting [4].

On to “GACGUCGGAAGUCGACGCCACUACAAGGAUAUGCACAUGAGGAUCACCCAUGUUACGAAAUCGUAGCAGAAGGUGUAGUCGUCU”, for which the “apparent Kd” value under setting [3] amounted to 245 nM and the “apparent Kd” value under setting [4] was 24 nM. On to “UUGACGGCAGGAUAUACAUGAGGAUCACCCAUGUAAAUUUUUCGUUUAACUUGAAUGUGUAGAAGGGCCAAAAC”, for which the “apparent Kd” value worked out at 22.7 nM under setting [1] and 19.5 nM under setting [2]. In the case of “UGUAACCUAGGAUAUACAUGAGGAUCACCCAUGUAAUGUAGUAUAGUGUGUGUGAGGUGUAGAAGGAGGGAUGU”, the “apparent Kd” value under setting [1] stood at 79.5 nM and the “apparent Kd” value under setting [2] worked out at 125 nM. With “GCCUCACAUGAGGAUCACCCAUGUCAGGAUAUACCCAUCCGGCGCAAUUGCAGCCGUAGUAGAAGGGACAUGCA”, the “apparent Kd” value by setting is: under setting [1], 21.2 nM; under setting [2], 45.8 nM.

Turning to “GUAGCAUGAUUAGGAUAUUCAGCGAAUAGAUUGACAUGAGGAUCACCCAUGUGGCGAAAGCCGAGGGAGAAGGGAUGAUGCUAC”, the “apparent Kd” value under setting [4] is 47.4 nM. Turning to “CAAUUUAUGUCAGGAUAUACAAUACAAUGAUUAGUAGAAGGGAUUAAUACAUGAGGAUCACCCAUGUCAUGUGUCAUAGUAACC”, the “apparent Kd” value under setting [1] stood at 23.9 nM and the “apparent Kd” value under setting [2] is 19.4 nM.

In the case of “UAAACGUUCUAGAAGGUGCUUUUGUUAAACAAGCAAGGAUAUAGACAUGAGGAUCACCCAUGUCUUUGUGACAUCGACAUACUU”, the “apparent Kd” value under setting [1] came out at 8.44 nM and the “apparent Kd” value under setting [2] came to 11.2 nM.

For the origin of these results see the EternaBench riboswitch data.
